Source: PubChem
EBI2 block – EBI2 (human) antagonism | 360,000 compounds, 0.81% hits | inhibition, % at 5 µM | EBI2 beta-arrestin recruitment, luminescence, 7a,25-OHC stimulated | P32249; in the data active = inhibition above about 38%;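 note: enzyme fragment complementation signal reports receptor beta-arrestin coupling in cells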
APJ antagonist – APJ receptor antagonism. CHO-K1 APJ beta-arrestin complementation, luminescence. 330,000 compounds, 0.32% hits. P35414. inhibition, % at 20 µM;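 active = inhibition above about 40% at 20 µM, limit read from the data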;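 note: cells challenged with 10 nM apelin-13 agonist together with compound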
Target sequence (P35414 whole entry, looked up): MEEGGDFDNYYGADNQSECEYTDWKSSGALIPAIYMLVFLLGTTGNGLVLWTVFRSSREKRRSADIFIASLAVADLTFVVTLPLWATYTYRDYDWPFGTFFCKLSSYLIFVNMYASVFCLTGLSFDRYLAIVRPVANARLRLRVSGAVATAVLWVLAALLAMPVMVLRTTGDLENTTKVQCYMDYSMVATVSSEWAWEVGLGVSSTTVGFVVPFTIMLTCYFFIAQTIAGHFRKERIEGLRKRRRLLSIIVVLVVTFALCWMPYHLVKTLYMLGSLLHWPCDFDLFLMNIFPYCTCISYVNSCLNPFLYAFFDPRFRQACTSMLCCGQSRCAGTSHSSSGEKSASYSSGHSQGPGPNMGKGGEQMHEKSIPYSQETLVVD
CCR6 antagonist – antagonists of human CCR6 receptor. 340,000 compounds, 0.49% hits. P51684. CHO-K1 CCR6 PathHunter beta-arrestin, luminescence, CCL20-stimulated. inhibition, % at 20 µM;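 active = compounds whose inhibition of the agonist-driven luminescence signal at 20 µM reaches about 50%, limit read from the data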;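 note: cells stimulated with CCL20 at 14 nM final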
APJ agonist – APJ receptor agonism; CHO-K1 APJ PathHunter beta-arrestin, luminescence; 0% DMSO wells, 100% apelin; P35414; 330,000 compounds, 0.11% hits; activation, % at 20 µM;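 active = activation more than six SD over the plate average, tested at 20 µM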
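Incubation: overnight seeding, 90 min compound at 25 °C, 1 h detection; test system: PathHunter CHO-K1 APJ (AGTRL-1) beta-arrestin reporter cells; amount: 1000 cells/well; doses: one dose, 20 µM compound, 1% DMSO; measured by: beta-gal luminescence; measure: agonist-driven arrestin binding to APJ; benchmarks: negative DMSO alone, positive Apelin-13 at 10 nM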
CXCR6 block – blocks human CXCR6 beta-arrestin recruitment. 360,000 compounds, 0.36% hits. inhibition, % at 20 µM. CHO-K1 PathHunter CXCR6 beta-arrestin, luminescence; in the data active = inhibition above about 34%, passing the limit was not always enough;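 note: antagonist mode with CXCL16 agonist at 10 nM final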
EBI2 conf – confirmation of human EBI2 receptor antagonists; shares compounds with EBI2 block; EBI2 beta-arrestin luminescence, 7a,25-OHC antagonism; inhibition, % at 5 µM; 2,400 compounds, 29% hits;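 active = inhibition of at least 50%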
EBI2 agonist – activates EBI2, counter-screen for EBI2 antagonists; shares compounds with EBI2 block; EBI2-expressing cells, agonist mode, luminescence, 60 min; 0% vehicle, 100% 7α,25-dihydroxycholesterol control; activation, % at 5 µM; 2,400 tested, under 10 active;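 active = activation of at least 50%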
bGal cs – inhibits E. coli beta-galactosidase, counter-screen for EBI2 antagonists | shares compounds with EBI2 block | purified beta-galactosidase, luminescent Galacton Star, 15 min | inhibition, % at 5 µM | 2,400 compounds, 1% hits | AID 652176;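 active = replicate-average signal at least 3 plate SD below neutral wells, shown as high inhibition, flagging enzyme-inhibiting false positives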;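 note: higher means stronger loss of beta-gal luminescence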
Hits are given with their value; – = inactive; · = no result given. In the library only some 1.5% were active in any assay of this set; here they are far more common.

SMILES	EBI2 block	APJ antagonist	CCR6 antagonist	APJ agonist	CXCR6 block	EBI2 conf	EBI2 agonist	bGal cs
COc1ccc(CCC(=O)N2CCN(C3CCCCC3)CC2)cc1	45	–	–	–	–	–	–	–
CCOC(=O)[C@]12CCC=C1N(Cc1ccc(Cl)cc1Cl)C(=O)[C@H](CC(=O)N1CCN(C(=O)c3ccco3)CC1)C2	–	·	·	·	–	·	·	·
Cc1cccc(Nc2ccncc2S(N)(=O)=O)c1	–	–	–	–	–	·	·	·
N#CC1=C(N)C2=CCCC[C@H]2[C@H](c2ccccc2)C1(C#N)C#N	–	–	–	–	–	·	·	·
Cc1ccc(C)c(N2CCN(C(=O)c3ccc4c(c3)c(C)c(C)n4C)CC2)c1	73	–	–	–	–	58	–	–
CCOC(=O)C1CCN(C(=O)c2cc3cc(C)ccc3[nH]2)CC1	85	–	–	–	–	67	–	–
Cc1ccc(S(=O)(=O)N2CCN(C(=O)CCOc3ccccc3C)CC2)cc1C	48	–	–	–	–	–	–	–
CC(CC(=O)Nc1ccc2c(c1)c(=O)n(C)n2-c1cccs1)c1ccccc1 (stereo not drawn)	–	·	·	·	–	·	·	·
O=C(c1ccc(-n2cncn2)c([N+](=O)[O-])c1)N1CCN(S(=O)(=O)c2cccc(F)c2)CC1	–	–	–	–	–	·	·	·
CC(C)(C)OC(=O)CC[C@@H](C(=O)NCCCCCCCCCCC(=O)N1CCN(C(=O)OC(C)(C)C)CC1)n1cc(CCCCCNC(=O)OC(C)(C)C)nn1	–	–	–	–	–	·	·	·
Cc1ccc(NCCNc2ccc(C)cc2)cc1	47	–	–	–	–	58	–	–
O=C(O)c1cccc2c1C(=O)c1ccccc1-2	–	–	–	–	–	·	·	·
COc1ccc(-n2nnnc2C(c2ccccc2OC(F)(F)F)N2CCN(C/C=C/c3ccccc3)CC2)cc1 (stereo not drawn)	90.4	·	·	·	–	55.0	–	–
COc1ccc(NC(=S)N(CCC(C)C)C2CCN(C(C)C)CC2)cc1	–	–	–	–	–	·	·	·
N#Cc1c(-c2ccccc2)c(-c2ccccc2)nn(CC(=O)NNC(=O)Nc2ccc(Cl)c(Cl)c2)c1=O	79	–	–	–	–	–	–	–
CC(=O)Nc1ccc(C(=O)N/C(=C\c2ccccc2)C(=O)Nc2cccc(C(=O)O)c2)cc1	–	–	–	–	–	·	·	·
CN(C)c1cccc(NC(=O)C2(C)CC2(Cl)Cl)c1 (stereo not drawn)	–	–	–	–	–	·	·	·
COC(=O)c1ccc(/C=N/n2c(C)nc3ccccc3c2=O)cc1	–	–	–	–	–	·	·	·
COc1ccccc1C1=CC(=O)C[C@H](c2ccc(Cl)cc2)C1	–	–	–	–	–	·	·	·
O=C(c1ccc(F)cc1)N1CCN(c2ccc([N+](=O)[O-])cc2-n2cccc2)CC1	55.1	–	–	–	–	–	–	–
O=C(Nc1ccc(Oc2ccccc2)nc1)C1CCCCN1Cc1cccc(O)c1 (stereo not drawn)	92.7	–	–	–	–	73.6	–	–
CCS(=O)(=O)N1Cc2ccccc2CC1C(=O)NCCc1c[nH]c2ccccc12 (stereo not drawn)	44	–	–	–	–	–	–	–
COc1cc(/C=N/OCC(=O)NC23CC4CC(CC(C4)C2)C3)ccc1OCc1ccccc1	44.7	–	–	–	–	–	–	–
CO/N=C/c1ccc(Oc2ccc(C)cc2)nc1	87	–	–	–	–	73	–	–
CCOC(=O)C1CCN(C(=O)/C=C/c2ccc3c(c2)OCO3)CC1	56	–	–	–	–	–	–	–
SMILES	EBI2 block	APJ antagonist	CCR6 antagonist	APJ agonist	CXCR6 block	EBI2 conf	EBI2 agonist	bGal cs
Cc1cccc(CSCCNC(=O)COc2ccc(Cl)cc2)c1	–	–	–	–	–	·	·	·
CCOc1ccc(NC(=S)N(CCOC)C(C)c2ccco2)cc1 (stereo not drawn)	55	–	–	–	–	–	–	–
O=C(CN1CCN(C(=O)C2CCN(C(=O)/C=C/c3ccccc3)CC2)CC1)Nc1ccccc1Cl	88	–	–	–	–	56	–	–
CC(C)C(N)c1csc(NC(=O)Nc2ccc(OC(F)(F)F)cc2)n1 (stereo not drawn)	–	·	·	·	–	·	·	·
CN(C)S(=O)(=O)c1ccc(C(=O)NCC(=O)N/N=C/c2ccccc2Cl)cc1	71.9	–	–	–	–	–	–	–
O=C(Cn1cccc1C(=O)c1ccccc1)NCCc1ccc(Cl)cc1	49	–	–	–	–	–	–	–
Cc1cc(C)c(S(=O)(=O)Nc2ccc(N(C)C)cc2)c(C)c1-n1cnnn1	65.1	–	–	–	–	–	–	–
COc1ccc(NC2=CC(c3ccc(OC)c(OC)c3)N(c3ccc(OC)cc3)C2=O)cc1 (stereo not drawn)	–	–	–	–	–	·	·	·
CCCCn1nnnc1C(c1ccc(OC)cc1)N1CCN(C/C=C/c2ccccc2)CC1 (stereo not drawn)	58.2	·	·	·	–	–	–	–
COC(=O)c1ccc2nc(C3CCCCC3)c(Cc3ccccc3)n2c1	50.6	·	·	·	–	65.1	–	–
CCOC(=O)C1=C(c2ccccc2)Nc2ncnn2C1c1ccc(C(=O)O)cc1 (stereo not drawn)	–	–	–	–	–	·	·	·
CCCCCCCCCCCCCCCC(=O)NCCc1c[nH]c2ccccc12	–	–	–	–	–	·	·	·
CCOc1ccccc1CN(Cc1ccco1)S(=O)(=O)c1ccc(-n2cnnn2)c(OC)c1	49	·	–	·	–	–	–	–
CN(C)c1ccc(NC(=O)c2sc(SCC(=O)Nc3nccs3)nc2N)cc1	52	–	–	–	–	–	–	–
Cc1cc(C)c(OCC(=O)N2CC=C(c3ccccc3)CC2)c(C)c1	60	–	–	–	–	71	–	–
CCCCn1nnnc1C(C1CC1)N1CCN(C/C=C/c2ccccc2)CC1 (stereo not drawn)	–	·	·	·	–	·	·	·
CCCc1nnc(NC(=O)CCC(=O)N2CCC(C)CC2)s1	–	–	–	–	–	·	·	·
CN(C)C(=O)C#Cc1ccccc1	–	–	–	–	–	·	·	·
Clc1ccc(Cl)c(-c2nn3c(COc4ccccc4)nnc3s2)c1	53.1	–	–	–	–	–	–	–
Cc1ccc(C)c(N(CC(=O)NC(C)C)C(=O)CCC(=O)Nc2ccccn2)c1	–	–	–	–	–	·	·	·
COc1ccc(CCN2C(=O)C(Oc3ccccc3)C2c2ccc3c(c2)OCO3)cc1 (stereo not drawn)	42	–	–	–	–	–	–	–
Cc1ccc(-c2nc3sc(C(N)=O)c(N)c3c3c2CCCC3)cc1	–	–	–	–	–	·	·	·
Cc1ccc(NC(=O)c2ccc3c(c2)C(=O)N(CC2CCCO2)C3=O)cc1C (stereo not drawn)	74	–	–	–	–	52	–	–
O=C(c1[nH]c(C(F)(F)F)nc1-c1ccccc1)N1CCN(c2ncc(C(F)(F)F)cc2Cl)CC1	–	·	·	·	–	·	·	·
